# Assay outcomes deposited in PubChem BioAssay by The Scripps Research Institute Molecular Screening Center.
# TAAR1 ag – agonists of human TAAR1 | Q96RJ0 | CHO RD-HGA16 TAAR1, Fluo-8 calcium fluorescence; vehicle wells 0%, saturating PEA agonist 100% | activation, % at 3 µM | 360,000 tested, 0.99% active | AID 624467;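 active = activation above the mean activation of all test compounds in the run plus 3 SD, cut at about 38% in these data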
#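 Test system: RD-HGA16 (CHO) cells co-expressing Gα16 and hTAAR1; dosing: one-point dosing at 3 µM (nominal); timing: 17-24 h seeding, 75 min 37 °C dye, 30 min RT; signal: kinetic Fluo-8 calcium fluorescence; read-out basis: % activation relative to PEA EC100 response; controls: DMSO and PEA EC100; replicates: n 1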
# CHO parental Ca – counter-screen for OX1R antagonists: effect in parental CHO cells | 330,000 tested, 0.63% active | inhibition, % at 5.6 µM | parental CHO-K1, ATP-induced calcium, Fluo-8 fluorescence;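 active = inhibition above that plate's mean sample inhibition plus 3 SD, cut at about 26% in these data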;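 also: 0% = ATP-challenged DMSO wells and 100% = DMSO wells without ATP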
#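 Assay system: untransfected parental CHO cell line. Also added: ATP agonist challenge. Dosing: one dose, 5.6 µM nominal. Measured by: Fluo-8 fluorescence. Read-out: % inhibition. Benchmarks: ATP wells versus no-ATP DMSO wells. Repeats: no replicates.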
# OX1R antag-1 – blocks the human orexin 1 receptor; O43613; CHO/OX1R cells, Fluo-8 calcium fluorescence, orexin A; inhibition, % at 5 µM; 330,000 tested, 0.43% active;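 active = inhibition above its plate's threshold, mean inhibition of all tested compounds on the plate plus 3 SD, cut at about 37% in these data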;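 also: 0% = orexin A challenge wells and 100% = SB-334867-A antagonist wells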
# Target sequence (O43613 whole entry, looked up): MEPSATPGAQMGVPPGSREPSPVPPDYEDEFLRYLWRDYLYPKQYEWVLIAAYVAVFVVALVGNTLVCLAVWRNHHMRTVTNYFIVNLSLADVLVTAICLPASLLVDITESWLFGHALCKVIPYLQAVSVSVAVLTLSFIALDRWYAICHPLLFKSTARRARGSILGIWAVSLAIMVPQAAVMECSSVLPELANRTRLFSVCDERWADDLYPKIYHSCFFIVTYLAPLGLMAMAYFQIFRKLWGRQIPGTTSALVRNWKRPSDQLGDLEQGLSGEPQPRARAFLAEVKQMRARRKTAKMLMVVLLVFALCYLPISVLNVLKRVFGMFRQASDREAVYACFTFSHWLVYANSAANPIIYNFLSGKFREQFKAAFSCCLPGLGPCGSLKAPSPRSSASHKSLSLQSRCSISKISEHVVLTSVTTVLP
# GPR7 antag – blocks human GPR7 receptor signaling; 290,000 tested, 1.1% active; GPR7-expressing cells, fluorescence antagonist assay; P48145; inhibition, % at 4.4 µM; in the data active = inhibition above about 16%, passing the limit was not always enough;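 also: cells stimulated with the agonist NPW; 0% = agonist with vehicle and 100% = vehicle without agonist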
# OX1R antag-2 – blocks the human orexin 1 receptor. O43613. OX1R-expressing cells, FRET antagonist read-out. inhibition, % at 6.6 µM. 330,000 tested, 1.8% active; in the data active = inhibition mostly above about 38%, no sharp cut-off; inactive = mostly below about 40%;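 also: 0% = agonist challenge alone and 100% = reference antagonist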
# TAAR1 antagonist – antagonists of human TAAR1 | Q96RJ0 | 360,000 tested, 1.5% active | AID 624466 | CHO RD-HGA16 TAAR1, Fluo-8 calcium fluorescence, antagonist | inhibition, % at 3 µM;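 active = inhibition above a per-plate cutoff, the mean inhibition of test compounds on that plate plus 3 SD, cut at about 49% in these data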;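 also: 0% = DMSO plus EC80 beta-PEA response and 100% = DMSO alone without agonist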
#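 Test system – hTAAR1-expressing CHO RD-HGA16 cells, Gα16-coupled · Also added – β-PEA at EC80 concentration, post-compound challenge · Compound – 3 µM, single point · Incubation – dye loading 75 min at 37 °C, then 30 min room temperature · Measured by – Fluo-8 intracellular calcium dye fluorescence, real-time kinetic reads · Benchmarks – vehicle and agonist controls · Replicates – singlicate, one well per test compound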
# * hit, by the source's call; / = not tested or not shown. The list is not random: actives were taken first. Their share in the collection is about 4.6%.
SMILES,TAAR1 ag,CHO parental Ca,OX1R antag-1,GPR7 antag,OX1R antag-2,TAAR1 antagonist
COc1ccc(C(=O)N2CCC2(C)C(=O)NC(C)C)cc1 (stereo not given),6,/,/,/,/,-27
COc1ccccc1N1CCCSC1=Nc1ccccc1,3,/,/,/,/,-2
CSCCC(NC(=O)c1ccc([N+](=O)[O-])cc1Cl)C(=O)OC1CCCCC1=O (stereo not given),1,-10,-19,-9,67*,1
Cn1cccc1/C=N/NC(=O)c1sc2ccccc2c1Cl,2,-25,5,-13,74*,-8
Cc1nn(S(=O)(=O)c2cccs2)c(C)c1Sc1ccc([N+](=O)[O-])cc1,1,41*,21,5,56,45
O=C1c2ccccc2C(=O)c2c1cccc2N(CCO)CCO,3,-10,-18,-14,59*,-13
CC1(C(=O)NS(=O)(=O)c2cccs2)CCN1C(=O)CCc1ccc(Cl)cc1Cl (stereo not given),1,/,/,/,/,-13
O=C(N[C@H](C(=O)N1CCC[C@H]1C(=O)NC1CCCC1)C1CCCCC1)C1CCCC1,2,/,/,/,/,-13
Oc1ccc(/C=N/Nc2ccnc3cc(Cl)ccc23)c(O)c1O,8,-10,-24,-10,3,3
COc1ccc(S(=O)(=O)n2nc(-c3ccc(Cl)cc3)cc2N)cc1OC,-1,0,-25,18*,12,22
O=C(CSc1n[nH]c(=O)n1Cc1ccco1)Nc1ccccc1Cl,4,-10,-16,1,10,-11
Cc1ccccc1NC(=O)CN1C(=O)NC2(CCc3ccccc32)C1=O (stereo not given),1,-4,-23,/,-5,-7
O=C(NCCc1ccc2c(c1)OCO2)C1CCN(S(=O)(=O)c2ccc(Cl)cc2)CC1,-2,-8,-4,-8,7,-8
CCN(c1ccccc1)S(=O)(=O)c1ccc(OC)c(NC(=O)C2CCC2)c1,0,-16,-9,/,2,-17
Cc1ccc(C(=O)Nc2ccc(Cc3ccncc3)cc2)cc1[N+](=O)[O-],15,19,4,-4,29,60*
O=c1c(-c2cc3ccccc3[nH]2)nc2ccccc2n1C(CCc1ccccc1)c1nc2ccccc2[nH]1 (stereo not given),2,/,/,/,/,-7
COc1ccc(S(=O)(=O)NC(=O)C2(C)CCN2C(=O)CC2CCCC2)cc1 (stereo not given),0,/,/,/,/,-6
CCN(CCNC(=O)C1CCN(Cc2nc(-c3ccc(Cl)cc3)oc2C)CC1)c1ccccc1,13,1,0,53*,1,6
Nc1nc2c(s1)COc1ccccc1-2,-1,-12,-11,-10,19,-10
CC1(C)CC[C@]2(C(=O)O[C@@H]3OC(CO)[C@@H](O)[C@H](O)[C@H]3O)CC[C@]3(C)C(=CCC4[C@@]5(C)CC[C@H](O[C@@H]6OC(C(=O)O)[C@@H](O)[C@H](O)[C@H]6O)C(C)(C)C5CC[C@]43C)[C@@H]2C1 (stereo not given in full),17,100*,88*,/,12,27
O=C(CCc1nc(-c2cccs2)no1)Nc1cnc2ccccc2c1,42*,-7,0,-2,18,-15
O=C(Nc1nnc(C2CC2)s1)c1ccc(Cl)c(S(=O)(=O)N2CCc3ccccc3C2)c1,10,0,10,-5,30,57*
CCOc1ccc(Nc2ccc3nonc3c2[N+](=O)[O-])cc1,-4,0,-35,14,45*,6
COCCN1C(=O)CN(S(C)(=O)=O)CC1(C)C(=O)Nc1ccc2c(c1)OCCO2 (stereo not given),2,/,/,/,/,-23
C[C@H](NC(=O)c1nc[nH]c1C(=O)NC1CCN(C(=O)OC(C)(C)C)CC1)C(=O)OCc1ccccc1,9,-22,-10,-14,19,56*
SMILES,TAAR1 ag,CHO parental Ca,OX1R antag-1,GPR7 antag,OX1R antag-2,TAAR1 antagonist
COc1ccc(/C=C2\Oc3cc(OCC(=O)N4CCC[C@H]4C(=O)O)ccc3C2=O)cc1OC,/,-11,-4,5,51*,/
COc1ccc(C2CC(=O)C(c3ccc4ccccc4c3)=CN2Cc2ccccc2)cc1 (stereo not given),0,/,/,/,/,-40
CCCC(=O)N1CCN(c2ccc(NC(=O)c3cc4ccccc4o3)cc2Cl)CC1,18,61*,60*,-15,91*,84*
O=C(Nc1cccc(-c2nc3cccnc3s2)c1)c1ccco1,11,-15,6,-18,64*,34
O=C1c2cccc3cccc(c23)C(=O)N1c1nccs1,5,-1,-17,-3,30,1
Cn1c(=O)c2c(ncn2CC(=O)Nc2nc(-c3ccc(F)c(F)c3)cs2)n(C)c1=O,2,99*,-13,-5,12,-30
COc1ccc(NC(=O)CSCC(=O)Nc2ccccc2N2CCCC2)cc1,0,-12,-26,/,19,-1
CCc1ccc(C2CC(=O)N3CN(c4ccccc4)CSC3=C2C#N)cc1 (stereo not given),4,-12,-17,4,4,2
Cc1cccc2cc(C(c3nnnn3CC3CCCO3)N3CCc4ccccc4C3)c(=O)[nH]c12 (stereo not given),/,-18,-16,-11,18,/
O=C(NCCc1ccccc1F)C1CCCN1S(=O)(=O)c1ccccc1 (stereo not given),12,-13,-5,-1,14,-8
Cc1c(C(c2ccc(N(C)C)cc2)c2c(C)n(C)n(-c3ccccc3)c2=O)c(=O)n(-c2ccccc2)n1C,2,-5,-12,-11,71*,-7
O=C(CSCC(=O)N1CCCCC1)Nc1nc(-c2ccc(Cl)s2)cs1,1,30*,-13,4,20,54*
Cc1ccc(OCC(O)CNC2CCCC2)c(C)c1 (stereo not given),5,/,/,-19,/,-4
O=C1/C(=C/c2cccs2)CCC/C1=C\c1cccs1,-2,-16,-16,-2,30,-21
COC(=O)C1CCN(C(=O)c2cc(-c3ccc(Cl)s3)nc3ccccc23)CC1,9,2,14,/,1,57*
COC(=O)C1=C(C)N(C)C(=NCc2ccccc2C(F)(F)F)NC1c1ccc(C(F)(F)F)cc1 (stereo not given),19,/,/,/,/,24
CC(C)c1[nH]nc2c1C(c1ccc(Br)cc1)NC2=O (stereo not given),2,/,/,/,/,-19
Cc1cc(C)nc(/N=C(\N)Nc2ccc(S(=O)(=O)O)cc2)n1,13,/,/,2,/,5
COC(=O)C1=C(C)N(Cc2ccccc2C(F)(F)F)C(=NCc2ccc(OC)cc2)NC1CCc1ccccc1 (stereo not given),15,/,/,/,/,2
CCCCOc1ccc(Br)cc1CSC(=N)N,103*,/,/,75*,/,73*
Cc1ccc(NC(=O)C2COc3ccccc3O2)cc1S(=O)(=O)N1CCOCC1 (stereo not given),14,-15,-24,/,7,17
